Data published in ChEMBL document CHEMBL3872250, “Structure-activity and in vivo evaluation of a novel lipoprotein lipase (LPL) activator” (Bioorg Med Chem Lett, 2017).
Values belong to the molecule of their own block, whether it stands above or below them. The source made the active and inactive calls. The rule behind the calls is not given here.

Key:
Mus musculus [1] = assay: In vivo activation of lipoprotein lipase in high fat diet fed C57BL/6 mouse at 10 mg/kg, ip administered daily on last week of 4 months study until end by fluorescence assay; assay type: functional, organism-based
[2] = biological target: T1, Lipoprotein lipase (Bos taurus) (UniProt P11151); assay: Activation of bovine recombinant lipoprotein lipase at 100 uM using p-Nitrophenyl butyrate as substrate by HTS assay relative to NO-1886
T1 sequence (whole entry): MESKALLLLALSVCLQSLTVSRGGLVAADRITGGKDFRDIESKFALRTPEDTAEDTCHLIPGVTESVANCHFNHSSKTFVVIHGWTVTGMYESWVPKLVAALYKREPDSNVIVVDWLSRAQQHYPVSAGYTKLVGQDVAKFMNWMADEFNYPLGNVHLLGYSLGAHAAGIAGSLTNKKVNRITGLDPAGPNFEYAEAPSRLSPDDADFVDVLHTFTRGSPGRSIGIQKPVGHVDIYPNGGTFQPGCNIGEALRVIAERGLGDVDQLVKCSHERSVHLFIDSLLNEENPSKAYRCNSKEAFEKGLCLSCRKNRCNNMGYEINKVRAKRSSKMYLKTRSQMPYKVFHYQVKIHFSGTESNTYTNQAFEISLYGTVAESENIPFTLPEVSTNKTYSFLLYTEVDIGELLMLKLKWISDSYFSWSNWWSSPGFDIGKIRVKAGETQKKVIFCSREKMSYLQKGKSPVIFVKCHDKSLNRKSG
Method in brief: (§1)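 Recombinant LPL screened at 100 µM in a 384-well format with p-nitrophenyl butyrate as substrate. […] release was read as absorbance at 405 nm, and activity was expressed as fold change in absorbance.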

Mus musculus [3] = assay: In vivo activation of lipoprotein lipase in high fat diet fed C57BL/6 mouse assessed as reduction in total body fat content at 1 to 10 mg/kg, ip administered daily on last week of 4 months study until end; assay type: functional, organism-based
Method in brief: (§2)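 Mice fed a high-fat diet (60% kcal from fat) for four months, with daily i.p. dosing at 10 mg/kg during the final week. A dose-response at 1, 5 and 10 mg/kg was used to select the dose. Body weight, total body fat and lean mass were measured by EchoMRI before sacrifice. Mean ± S.D., n = 4.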

Mus musculus [4] = assay: In vivo activation of lipoprotein lipase in high fat diet fed C57BL/6 mouse assessed as reduction in body weight at 1 to 10 mg/kg, ip administered daily on last week of 4 months study until end; assay type: functional, organism-based; method in brief: as §2
Mus musculus [5] = assay: Hepatoprotective activity against high fat diet fed C57BL/6 mouse liver assessed as increase in SIRT1 level at 10 mg/kg, ip administered daily on last week of 4 months study until end; assay type: functional, organism-based
Method in brief: (§3)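 Mice on a high-fat diet for four months were dosed at 10 mg/kg for seven days. Hepatic protein levels of SIRT1 or LC3 were then measured. n = 5 mice; significance at P<0.05.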

Mus musculus [6] = assay: Hepatoprotective activity against high fat diet fed C57BL/6 mouse liver assessed as increase in LC3 level at 10 mg/kg, ip administered daily on last week of 4 months study until end; assay type: functional, organism-based; method in brief: as §3
Mus musculus [7] = assay: Reduction in serum cholesterol level in high fat diet fed C57BL/6 mouse at 10 mg/kg, ip administered daily on last week of 4 months study until end; assay type: functional, organism-based
Method in brief: (§4)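 Serum triglycerides and cholesterol measured with commercial kits after sacrifice. Mice had four months of high-fat diet, with 10 mg/kg i.p. given in the last week. Mean ± SE, n = 3.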

Mus musculus [8] = assay: Toxicity in high fat diet fed C57BL/6 mouse liver assessed as morphological changes at 10 mg/kg, ip administered daily on last week of 4 months study until end by hematoxylin and eosin staining based assay; assay type: organism-based; details: in vivo, 2922 h
Method in brief: (§5)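 After four months of high-fat diet with 10 mg/kg i.p. dosing over the final week, livers were examined by gross morphology and size. Sections were stained with hematoxylin and eosin and viewed at 20X to assess lipid accumulation.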

Mus musculus [9] = assay: Reduction in serum triglycerides level in high fat diet fed C57BL/6 mouse at 10 mg/kg, ip administered daily on last week of 4 months study until end; assay type: functional, organism-based; method in brief: as §4
[10] = biological target: T1, Lipoprotein lipase (Bos taurus); assay: Activation of bovine recombinant lipoprotein lipase at 100 uM using p-Nitrophenyl butyrate as substrate by HTS assay; method in brief: as §1
Mus musculus [11] = assay: Reduction in lipid accumulation in high fat diet fed C57BL/6 mouse liver at 10 mg/kg, ip administered daily on last week of 4 months study until end by hematoxylin and eosin staining based assay; assay type: functional, organism-based; method in brief: as §5
Rattus norvegicus = assay: In vivo activation of lipoprotein lipase in STZ-induced diabetes rat model relative to control; assay type: functional
[12] = biological target: T1, Lipoprotein lipase (Bos taurus); assay: Inhibition of bovine recombinant lipoprotein lipase at 100 uM using p-Nitrophenyl butyrate as substrate by HTS assay; method in brief: as §1
[13] = substrate: CC1(C)CC1(C(=O)NCCCn1ccnc1)c1ccc(F)cc1; assay: Binding affinity to bovine recombinant lipoprotein lipase assessed as Km for substrate using p-Nitrophenyl butyrate as substrate by Lineweaver-Burk plot analysis (reference value: 8.15 mM); details: Bos taurus

fold change (FC) [2]: 2
Activity [10]: Active
Molecule: CC1(C)CC1(C(=O)NCCCn1ccnc1)c1ccc(F)cc1 (configuration not stated)
Activity (Mus musculus [1]): Active
Activity (Mus musculus [3]): Active
Activity (Mus musculus [4]): Active
Activity (Mus musculus [5]): Active
Activity (Mus musculus [6]): Active
Activity (Mus musculus [7]): Active
Activity (Mus musculus [8]): Non-Toxic
Activity (Mus musculus [9]): Active
Activity (Mus musculus [11]): Active

Molecule: CCOP(=O)(Cc1ccc(C(=O)Nc2ccc(Br)cc2C#N)cc1)OCC [IBROLIPIM]
Activity (Rattus norvegicus): 59%

inhibition [12]: Active
Molecule: O=C(Cc1ccc(S)cc1)NCCCn1ccnc1

inhibition [12]: Active
Molecule: Cc1cccnc1CN1CCN(C(=O)C2(c3ccc(F)cc3)CC2(C)C)CC1 (configuration not stated)

inhibition [12]: Active
Molecule: CC1(C)CC1(C(=O)NCCNc1cccnc1)c1ccc(F)cc1 (configuration not stated)

inhibition [12]: Active
Molecule: CC1(C)CC1(C(=O)NCCCc1csc(N)n1)c1ccc(F)cc1 (configuration not stated)

Activity [10]: Active
Molecule: CC1(C)CC1(C(=O)NCCCCN1CCOCC1)c1ccc(F)cc1 (configuration not stated)

inhibition [12]: Active
Molecule: O=C(Cc1ccc(O)cc1)NCCCn1ccnc1

Activity [10]: Active
Molecule: O=C(Cc1ccc(Cl)cc1)NCCCn1ccnc1

Activity [10]: Active
Molecule: O=C(Cc1ccc(F)cc1)NCCCn1ccnc1

Activity [10]: Active
Molecule: O=C(Cc1ccccc1)NCCCn1ccnc1

B1: Lipoprotein lipase (Bos taurus), P11151 (protein)
chain: T1 sequence (whole entry)
Km [13]: 648 µM
